According to ChEMBL document CHEMBL6134900 (J Med Chem, 2025):
Activity calls are given as the source filed them. No cut-off for these calls is given here.

How the values were obtained:
[1] = target: T1, Protein cereblon/SWI/SNF-related matrix-associated actin-dependent regulator of chromatin subfamily A member 2 (Homo sapiens, UniProt P51531+Q96SW2); assay: PROTAC activity at CRBN/SMARCA2 in human H322 cells harboring SMARCA4 mutant assessed as induction of SMARCA2 degradation at 0.1 uM in presence of Gen-1 by immunoblot analysis; assay type: cell-based
[2] = target: T1, Protein cereblon/SWI/SNF-related matrix-associated actin-dependent regulator of chromatin subfamily A member 2; assay: PROTAC activity at CRBN/SMARCA2 in human H322 cells harboring SMARCA4 mutant assessed as induction of SMARCA2 degradation at 0.1 uM in presence of MLN4924 by immunoblot analysis; assay type: cell-based
[3] = Drug metabolism in mouse liver microsomes assessed as N-dealkylation mediated 2-(6-amino-5-(4-(3-fluoro-4-(piperazin-1-yl)benzyl)piperazin-1-yl)pyridazin-3-yl)phenol metabolite formation at 10 uM incubated for 60 mins by LC-UV-HRMS analysis; assay type: ADME, Microsome; details: 1 h
In short: (§1)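 Compound at 10 μM incubated with mouse liver microsomes at 37 °C for 60 min. Metabolites detected by LC-UV-HRMS, structures proposed from MS and MS2 data, and each metabolite given as a percentage.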

[4] = Drug metabolism in mouse liver microsomes assessed as mono-oxygenation and N-dealkylation mediated M2 metabolite formation at 10 uM incubated for 60 mins by LC-UV-HRMS analysis; assay type: ADME, Microsome; details: 1 h; in short: as §1
[5] = Drug metabolism in mouse liver microsomes assessed as hydrolysis mediated M3 metabolite formation at 10 uM incubated for 60 mins by LC-UV-HRMS analysis; assay type: ADME, Microsome; details: 1 h; in short: as §1
[6] = Half life in male CD-1 (ICR) mouse at 25 mg/kg, po measured up to 24 hrs by LC-MS/MS analysis; assay type: ADME, organism-based; details: in vivo
In short: (§2)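 Single 25 mg/kg dose. IP vehicle was 5% DMSO/5% solutol/90% water at 1.25 mg/mL, final pH 4.39, clear solution. Oral vehicle was 0.5% methylcellulose/0.2% Tween 80 in water, opaque suspension. Plasma sampled at 0.25, 0.5, 1, 2, 4, 8 and 24 h. Plasma protein-precipitated with internal standard in acetonitrile, then LC-MS/MS. n = 3 mice per time point, mean.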

[7] = AUC (0 to infinity) in male CD-1 (ICR) mouse at 25 mg/kg, po measured up to 24 hrs by LC-MS/MS analysis; assay type: ADME, organism-based; details: in vivo; in short: as §2
HCC515 = assay: Antitumor activity against human HCC515 cells harboring SMARCA4 mutant xenografted in female athymic nude mouse assessed as tumor growth inhibition at 5 mg/kg, po administered once daily via gavage for 19 days relative to control; assay type: functional; details: HCC515, 456 h, time 19 day, read-out: TGI
In short: (§3)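 Cells (H1568 2 × 10^6, H2023 10 × 10^6, HCC515 5 × 10^6) in PBS:Matrigel 1:1, 200 μL, injected subcutaneously into flanks of 6–8-week-old females. Randomized at mean tumor volume 60 mm3 (H1568) or <200 mm3 (others). Dosed in 0.5% methylcellulose + 0.2–1% Tween-80, sonicated on ice. Caliper tumor volume and body weight tracked, mean ± SEM.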

NCI-H2030 [8] = assay: Antitumor activity against human NCI-H2030 cells harboring SMARCA4 mutant xenografted in female athymic nude mouse assessed as tumor growth inhibition at 5 mg/kg, po administered once daily via gavage for 17 days relative to control; assay type: functional; details: NCI-H2030, 408 h, time 17 day, read-out: TGI
In short: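 10 × 10^6 H2030 cells in PBS:Matrigel 1:1, 200 μL, injected subcutaneously into flanks of 6–8-week-old females. Randomized at mean tumor volume <200 mm3. Oral gavage once daily in 10% DMSO, 40% PEG300, 1% Tween-80, 49% saline. Caliper tumor volume and body weight monitored, mean ± SEM.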

[9] = Toxicity in female athymic nude mouse xenografted with human NCI-H2023 cells harboring SMARCA4 mutant assessed as change in body weight at 5 mg/kg, po administered once daily via gavage for 19 days relative to control; assay type: organism-based; details: in vivo, 456 h, time 19 day; in short: as §3
[10] = In vivo PROTAC activity at CRBN/SMARCA2 in female athymic nude mouse xenografted with human NCI-H2030 cells harboring SMARCA4 mutant assessed as SMARCA2 degradation at 5 mg/kg, po administered once daily via gavage for 17 days by Western blotting analysis relative to control; assay type: functional; details: time 17 day
In short: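 H2030 cells (10 × 10^6, PBS/Matrigel 1:1) implanted subcutaneously in the flank of female nude mice. Randomised below 200 mm3. 5 mg/kg or vehicle given by oral gavage once daily for 17 days in 10% DMSO/40% PEG300/1% Tween-80/49% saline. Tumours collected 24 h after dosing. SMARCA2 measured by Western blot against β-actin, relative to vehicle.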

NCI-H2030 [11] = assay: Synergistic antitumor activity against human NCI-H2030 cells harboring KRAS G12C mutant/SMARCA4 mutant assessed as inhibition of colony formation incubated for 8 days in presence of sotorasib by clonogenic growth assay; assay type: functional, cell-based; details: time 8.0 day
In short: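 H2030 clonogenic assay over 8 days with 2-fold dilutions of sotorasib, test agent, or both. Crystal violet staining, total colony area normalized. Synergy scored as Bliss/Lowe consensus, >10 taken as synergy.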

NCI-H2030 [12] = assay: Inhibition of ERK phosphorylation in human NCI-H2030 cells harboring KRAS G12C mutant/SMARCA4 mutant assessed as reduction in p-ERK level at 1.25 uM incubated for 48 hrs in presence of sotorasib by Western blotting analysis; assay type: cell-based
[13] = Drug concentration in C57BL/6 mouse plasma at 5 mg/kg, po administered once daily for 3 days and measured at 24 hrs post last dose; assay type: ADME, organism-based; details: time 3 day
In short: (§4)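 Oral dosing once daily for 3 days: 5–80 mg/kg in C57BL/6 mice, 10–80 mg/kg in CrbnI391V mice. Euthanized 24 h after last dose. Plasma drug level measured. Spleen SMARCA2 by Western blot against actin loading control, relative to vehicle.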

[14] = Drug concentration in C57BL/6 mouse plasma at 80 mg/kg, po administered once daily for 3 days and measured at 24 hrs post last dose; assay type: ADME, organism-based; details: time 3 day; in short: as §4
[15] = Antitumor activity against human NCI-H1568 cells harboring SMARCA4 mutant xenografted in female athymic nude mouse assessed as tumor growth inhibition at 40 mg/kg, po administered once daily via gavage for 13 days relative to control; assay type: functional; details: NCI-H1568, 312 h, time 13 day, read-out: TGI; in short: as §3
[16] = Toxicity in female athymic nude mouse xenografted with human NCI-H1568 cells harboring SMARCA4 mutant assessed as change in body weight at 40 mg/kg, po administered once daily via gavage for 13 days relative to control; assay type: organism-based; details: in vivo, 312 h, time 13 day; in short: as §3
NCI-H2030 [17] = assay: Synergistic antitumor activity against human NCI-H2030 cells harboring KRAS G12C mutant/SMARCA4 mutant assessed as cell growth inhibition at 1 uM incubated for 7 days in presence of sotorasib by Incucyte S3 analysis; assay type: functional, cell-based; details: time 7.0 day
In short: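 H2030 cells plated at 500 per well and grown overnight at 37 °C. Treated with 3-fold dilutions of sotorasib, test agent, or both. Confluency imaged every 4 h for 7 days on IncuCyte S3. Synergy scored as Bliss/Lowe consensus, >10 taken as synergy.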

NCI-H2030 [18] = assay: Inhibition of ERK phosphorylation in human NCI-H2030 cells harboring KRAS G12C mutant/SMARCA4 mutant assessed as reduction in p-ERK level at 1.25 uM incubated for 72 hrs in presence of sotorasib by Western blotting analysis; assay type: cell-based

Row | Compound | Activity [1] | Activity [2] | Drug metabolism [3] | Drug metabolism [4] | Drug metabolism [5] | t1/2 [6] | AUC [7] | inhibition in vivo at 5 mg/kg (HCC515) | inhibition in vivo at 5 mg/kg (NCI-H2030 [8]) | Activity [9] | Activity [10] | Activity (NCI-H2030 [11]) | inhibition (NCI-H2030 [12]) | concentration at 72 h [13] | concentration at 72 h [14] | inhibition in vivo at 40 mg/kg [15] | Activity [16] | Activity (NCI-H2030 [17]) | inhibition (NCI-H2030 [18])
1 | Nc1nnc(-c2ccccc2O)cc1N1CCN(Cc2ccc(N3CCN(CCOc4cccc5c4C(=O)N(C4CCC(=O)NC4=O)C5=O)CC3)c(F)c2)CC1 (centres undefined) | inactive | inactive | metabolite_detected | metabolite_detected | metabolite_detected | 6 h | 5122 ng·h/mL | 48.8% | 93.4% | < 10% | 40% | Active | Active | – | – | – | – | – | –
2 | Nc1nnc(-c2ccccc2O)cc1N1CCN(Cc2ccc(N3CCC(CN4CCN(c5ccc6c(c5)C(=O)N(C5CCC(=O)NC5=O)C6=O)CC4)CC3)c(F)c2)CC1 (centres undefined) | – | – | – | – | – | – | – | – | – | – | – | – | – | ~100 nM | 1880 nM | 27.6% | < 10% | Active; Robust Synergistic Growth Inhibition Observed | Active
